Calls of active or inactive are those of the source. The rule behind the calls is not given here.
What was measured:
Aromatase [1] = target: T1, Aromatase (Homo sapiens, UniProt P11511); test: Inhibition of aromatase in human H295R cells using [1beta-3H(N)]-androst-4-ene-3,17-dione as substrate at 10 uM after 24 hrs by tritiated water release assay
T1 sequence (P11511 whole entry): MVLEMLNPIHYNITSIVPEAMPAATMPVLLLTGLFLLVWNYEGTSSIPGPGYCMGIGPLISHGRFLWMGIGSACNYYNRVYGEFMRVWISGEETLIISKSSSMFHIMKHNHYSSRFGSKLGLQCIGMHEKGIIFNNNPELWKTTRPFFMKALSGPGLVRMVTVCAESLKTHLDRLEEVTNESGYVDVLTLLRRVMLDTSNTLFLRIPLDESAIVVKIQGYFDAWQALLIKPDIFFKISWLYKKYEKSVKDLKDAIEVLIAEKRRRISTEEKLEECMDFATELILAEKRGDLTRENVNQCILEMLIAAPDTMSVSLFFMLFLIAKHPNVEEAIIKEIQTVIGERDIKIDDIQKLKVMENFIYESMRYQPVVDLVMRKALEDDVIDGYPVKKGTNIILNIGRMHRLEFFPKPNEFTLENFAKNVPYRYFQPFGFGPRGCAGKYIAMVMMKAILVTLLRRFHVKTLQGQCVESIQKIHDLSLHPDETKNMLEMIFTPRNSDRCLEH

Aromatase [2] = target: T1, Aromatase; test: Inhibition of aromatase (unknown origin) using 7-methoxy-4-trifluoromethylcoumarin as substrate after 30 mins by fluorimetric analysis
Outline: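 Recombinant CYP19 from a high-throughput screening kit, with 7-methoxy-4-trifluoromethylcoumarin as substrate. Enzyme/substrate mix was then added for 30 min at 37 °C before stop reagent. Fluorescence read at λex 410 / λem 530 nm. IC50 given as mean ± SEM of three independent experiments run in duplicate.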

[3] = Growth inhibition of non-estrogen-sensitive human SEM cells after 72 hrs by MTT assay; format: functional
Outline: (§1)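 Cells were seeded at 8x10^3 per well and left 18 h at 37 °C, 5% CO2, then exposed 72 h to compound at several concentrations from 10 mM DMSO stocks (final DMSO ≤0.25%). Jurkat, RS4;11 and SEM were grown in RPMI-1640; H295R in DMEM-F12 with 2% FBS plus insulin-transferrin-selenium. Viability read by MTT.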

Aromatase [4] = target: T1, Aromatase; test: Inhibition of aromatase in human H295R cells using [1beta-3H(N)]-androst-4-ene-3,17-dione as substrate assessed as residual activity at 10 uM after 24 hrs by tritiated water release assay
[5] = target: T2, Steroid 17-alpha-hydroxylase/17,20 lyase (Homo sapiens, UniProt P05093); test: Inhibition of human CYP17 expressed in Escherichia coli using progesterone as substrate NADPH as cofactor
T2 sequence (P05093 whole entry): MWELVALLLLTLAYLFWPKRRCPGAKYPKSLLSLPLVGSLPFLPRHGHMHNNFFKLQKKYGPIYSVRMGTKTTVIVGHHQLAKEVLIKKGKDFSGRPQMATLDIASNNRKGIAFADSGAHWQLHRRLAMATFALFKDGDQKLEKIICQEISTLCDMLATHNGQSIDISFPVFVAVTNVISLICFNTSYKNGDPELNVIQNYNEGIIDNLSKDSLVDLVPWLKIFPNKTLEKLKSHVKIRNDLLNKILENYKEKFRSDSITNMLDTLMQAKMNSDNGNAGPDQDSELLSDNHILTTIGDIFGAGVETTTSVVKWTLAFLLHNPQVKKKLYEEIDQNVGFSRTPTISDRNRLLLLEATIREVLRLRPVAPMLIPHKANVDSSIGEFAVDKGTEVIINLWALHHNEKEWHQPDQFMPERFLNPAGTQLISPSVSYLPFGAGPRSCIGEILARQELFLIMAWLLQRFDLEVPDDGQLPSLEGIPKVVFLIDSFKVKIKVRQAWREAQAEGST
Outline: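 Cell-free assay using the 50000g sediment of E. coli coexpressing human CYP17 and cytochrome P450 reductase, with progesterone substrate and NADPH cofactor. IC50 given as mean ± SEM of three independent experiments run in duplicate.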

OVCAR-3 = test: Growth inhibition of estrogen-sensitive human OVCAR3 cells after 72 hrs by MTT assay; format: functional; conditions: OVCAR-3, 72 h
Outline: as §1

HT-29 = test: Growth inhibition of non-estrogen-sensitive human HT-29 cells after 72 hrs by MTT assay; format: functional; conditions: HT-29, 72 h
Outline: as §1

MCF7 [6] = test: Cell cycle arrest in estrogen-sensitive human MCF7 cells assessed as decrease of accumulation at G1 and S phase at 6 to 50 uM after 24 hrs using propidium iodide staining by flow cytometry; format: functional, cell-based
[7] = target: T3, Cytochrome P450 11B1, mitochondrial (Homo sapiens, UniProt P15538); test: Inhibition of human CYP11B1 using [1,2-3H]-11-deoxycorticosterone as substrate
T3 sequence (P15538 whole entry): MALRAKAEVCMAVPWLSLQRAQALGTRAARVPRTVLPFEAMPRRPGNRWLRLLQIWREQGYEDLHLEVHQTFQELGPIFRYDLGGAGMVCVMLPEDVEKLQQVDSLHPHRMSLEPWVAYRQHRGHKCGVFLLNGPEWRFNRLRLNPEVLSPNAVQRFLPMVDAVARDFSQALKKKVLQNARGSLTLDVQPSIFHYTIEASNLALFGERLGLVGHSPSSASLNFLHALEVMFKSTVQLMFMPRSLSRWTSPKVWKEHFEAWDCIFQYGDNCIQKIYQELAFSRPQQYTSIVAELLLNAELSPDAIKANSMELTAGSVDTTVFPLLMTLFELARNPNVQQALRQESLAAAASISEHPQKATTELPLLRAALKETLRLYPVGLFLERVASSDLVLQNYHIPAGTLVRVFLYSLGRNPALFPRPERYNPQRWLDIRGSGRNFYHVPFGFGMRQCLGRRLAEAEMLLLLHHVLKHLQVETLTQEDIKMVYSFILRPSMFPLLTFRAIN
Outline: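 Hamster fibroblast V79MZh cells expressing human CYP11B1 were incubated with [1,2-3H]-11-deoxycorticosterone substrate and inhibitor at several concentrations. IC50 given as mean ± SEM of three independent experiments run in duplicate.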

MCF7 [8] = test: Cell cycle arrest in estrogen-sensitive human MCF7 cells assessed as increase of accumulation at G2/M phase at 6 to 50 uM after 24 hrs using propidium iodide staining by flow cytometry; format: functional, cell-based
HeLa [9] = test: Cell cycle arrest in non-estrogen-sensitive human HeLa cells assessed as decrease of accumulation at G1 and S phase at 6 to 50 uM after 24 hrs using propidium iodide staining by flow cytometry; format: functional, cell-based
Jurkat = test: Growth inhibition of non-estrogen-sensitive human Jurkat cells after 72 hrs by MTT assay; format: functional
Outline: as §1

MCF7 [10] = test: Growth inhibition of estrogen-sensitive human MCF7 cells after 72 hrs by MTT assay; format: functional; conditions: MCF7, 72 h
Outline: as §1

IGROV-1 = test: Growth inhibition of estrogen-sensitive human IGROV1 cells after 72 hrs by MTT assay; format: functional; conditions: IGROV-1, 72 h
Outline: as §1

HeLa [11] = test: Cell cycle arrest in non-estrogen-sensitive human HeLa cells assessed as increase of accumulation at G2/M phase at 6 to 50 uM after 24 hrs using propidium iodide staining by flow cytometry; format: functional, cell-based
HeLa [12] = test: Growth inhibition of non-estrogen-sensitive human HeLa cells after 72 hrs by MTT assay; format: functional
Outline: as §1

[13] = Growth inhibition of non-estrogen-sensitive human RS4:11 cells after 72 hrs by MTT assay; format: functional; conditions: RS4-11, 72 h
Outline: as §1

NCI-H295R = test: Growth inhibition of estrogen-sensitive human NCI-H295R cells after 72 hrs by MTT assay; format: functional
Outline: as §1

Aromatase [14] = target: T1, Aromatase; test: Inhibition of CYP19 in human H295R cells using [1beta-3H(N)]-androst-4-ene-3,17-dione at 10 uM after 24 hrs by tritiated water release assay; format: cell-based
Outline: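 Cells were then incubated 2 h with 0.5 µM [1β-3H(N)]-androst-4-ene-3,17-dione. Read-out is tritiated water release, expressed as % of untreated cells. Means ± SEM of two independent experiments, each in triplicate.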

Aromatase [15] = target: T1, Aromatase; test: Inhibition of aromatase (unknown origin) using 7-methoxy-4-trifluoromethylcoumarin as substrate at 10 uM after 30 mins by fluorimetric analysis; conditions: 0.5 h
Aromatase [16] = target: T1, Aromatase; test: Activation of aromatase in human H295R cells using [1beta-3H(N)]-androst-4-ene-3,17-dione as substrate at 0.1 uM after 24 hrs by tritiated water release assay

SMILES | IC50 (Aromatase [2]) [µM] | GI50 (OVCAR-3) [µM] | GI50 (HT-29) [µM] | GI50 (Jurkat) [µM] | GI50 (MCF7 [10]) [µM] | GI50 (HeLa [12]) [µM] | GI50 (NCI-H295R) [µM] | inhibition (INH) (Aromatase [14]) | GI50 [3] [µM] | GI50 (IGROV-1) [µM] | GI50 [13] [µM] | other results
CCn1ccc2c3c(CO)cc(-c4ccccc4)nc3ccc21 | > 10 | – | – | – | – | – | – | – | 13.4 | – | – | inhibition at 10 µM (Aromatase [1]): 90%
CCn1ccc2c3c(Cn4cncn4)cc(-c4ccccc4)nc3ccc21 | 0.0133 | 13.6 | 29.5 | 65.8 | 23 | 59.8 | 75.3 | – | 5.5 | 54.3 | 2.7 | activity at 10 µM (Aromatase [4]): 50.9%; IC50 [5]: > 5 µM; Activity (MCF7 [6]): Active; IC50 [7]: 1.48 µM; Activity (MCF7 [8]): Active; Activity (HeLa [9]): Active; Activity (HeLa [11]): Active
CCn1ccc2c3nc(-c4ccccc4)cc(CO)c3ccc21 | > 10 | – | – | – | – | – | – | Not Active | – | – | – | –
COc1ccc(-c2cc(Cn3ccnc3)c3ccc4[nH]ccc4c3n2)cc1 | 0.454 | > 100 | > 100 | 73.8 | > 100 | 67.9 | 46.2 | Not Active | 25.5 | > 100 | 23.3 | IC50 [5]: 0.55 µM; IC50 [7]: 0.96 µM; inhibition (INH) (Aromatase [15]): Not Active
CCn1ccc2c3c(C(=O)O)cc(-c4ccccc4)nc3ccc21 | 1.47 | – | – | – | – | – | – | Not Active | – | – | – | –
Cc1cc(C(=O)O)c2ccc3[nH]ccc3c2n1 | > 10 | – | – | – | – | – | – | Not Active | – | – | – | Activity (Aromatase [16]): Active

More lines, main results first:

IC50 (Aromatase [2]) [µM] | GI50 (OVCAR-3) [µM] | GI50 (HT-29) [µM] | GI50 (Jurkat) [µM] | GI50 (MCF7 [10]) [µM] | GI50 (HeLa [12]) [µM] | GI50 (NCI-H295R) [µM] | inhibition (INH) (Aromatase [14]) | SMILES | GI50 [3] [µM] | GI50 (IGROV-1) [µM] | GI50 [13] [µM] | other results
2.11 | – | – | – | – | – | – | – | OCc1cc(-c2ccccc2)nc2c1ccc1[nH]ccc12 | – | – | – | inhibition at 10 µM (Aromatase [1]): 40%
0.59 | 0.39 | 17.7 | 21.2 | 0.81 | 38.4 | 0.7 | – | COc1cccc(-c2cc(=O)c3ccc4[nH]ccc4c3[nH]2)c1 | 35 | 0.92 | 25 | –
> 10 | – | 1.9 | – | – | – | – | Active | CCOC(=O)c1cc(-c2ccc(OC)cc2)nc2c1ccc1[nH]ccc12 | – | – | – | –

— ChEMBL document CHEMBL2440047, “Design, synthesis, and structure-activity relationships of azolylmethylpyrroloquinolines as nonsteroidal aromatase inhibitors” (J Med Chem, 2013)
